“Also recorded” adds a separate entry of the source. Bridges are numbered along the chain shown (N, C = ends). Where no end group is shown, it is not given here.

In test [1] the target is T1, ER (ERECTA) ectodomain, ERΔK-GFP (Arabidopsis thaliana, UniProt Q42371).
T1 sequence (Q42371 25-580 limits assumed): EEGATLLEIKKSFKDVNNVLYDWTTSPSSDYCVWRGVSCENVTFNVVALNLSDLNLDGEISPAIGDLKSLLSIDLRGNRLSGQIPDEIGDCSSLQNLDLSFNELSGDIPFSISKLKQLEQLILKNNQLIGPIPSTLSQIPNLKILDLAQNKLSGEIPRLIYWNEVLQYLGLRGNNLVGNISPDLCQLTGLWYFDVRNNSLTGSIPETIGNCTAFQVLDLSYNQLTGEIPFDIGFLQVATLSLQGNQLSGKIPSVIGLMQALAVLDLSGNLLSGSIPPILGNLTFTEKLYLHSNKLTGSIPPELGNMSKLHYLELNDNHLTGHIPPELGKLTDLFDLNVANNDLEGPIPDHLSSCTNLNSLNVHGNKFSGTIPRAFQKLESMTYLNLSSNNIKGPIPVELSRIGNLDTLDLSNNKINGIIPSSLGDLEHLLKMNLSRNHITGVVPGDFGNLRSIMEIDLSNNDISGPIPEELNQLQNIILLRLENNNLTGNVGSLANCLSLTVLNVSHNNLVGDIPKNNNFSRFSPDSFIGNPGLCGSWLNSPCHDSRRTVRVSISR
Put plainly: QCM direct binding, ERΔK-GFP-functionalized chip. Particulars: frequency change, phosphate buffer, 4°C. The essentials:
(§1)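 Purified GFP-fused receptors (ERΔK-GFP, TMM-GFP) or control GFP are obtained from N. benthamiana. They are immobilised on gold QCM chips via anti-GFP antibody. Solutions of HPLC-purified, bioassay-verified bioactive peptide are then introduced, and binding is recorded as frequency change. Each run yields 10-20 points (average, SD). Replicate runs: ER n=4 Stomagen, n=2 MEPF2; TMM n=2 Stomagen, n=3 MEPF2; GFP n=3 Stomagen, n=2 MEPF2.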

Test [2] has as its target T2, TMM (TOO MANY MOUTHS), TMM-GFP (Arabidopsis thaliana, UniProt Q9SSD1).
T2 sequence (Q9SSD1 24-496): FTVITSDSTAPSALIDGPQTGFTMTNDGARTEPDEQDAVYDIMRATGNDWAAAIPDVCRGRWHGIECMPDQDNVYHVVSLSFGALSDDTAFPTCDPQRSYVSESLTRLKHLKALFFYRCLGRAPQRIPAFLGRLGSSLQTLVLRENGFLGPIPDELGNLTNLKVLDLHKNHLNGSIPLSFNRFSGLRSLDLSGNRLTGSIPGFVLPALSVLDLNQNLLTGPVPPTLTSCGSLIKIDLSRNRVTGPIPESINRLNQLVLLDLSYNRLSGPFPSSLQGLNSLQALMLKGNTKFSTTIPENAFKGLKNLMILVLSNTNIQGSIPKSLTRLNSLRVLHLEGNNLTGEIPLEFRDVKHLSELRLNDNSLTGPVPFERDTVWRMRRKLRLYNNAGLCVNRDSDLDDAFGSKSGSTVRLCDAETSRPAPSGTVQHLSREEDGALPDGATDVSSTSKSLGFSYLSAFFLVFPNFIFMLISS
Put plainly: QCM direct binding, TMM-GFP-functionalized chip. The note with it: frequency change, phosphate buffer, 4°C. An outline of the steps: as §1

Another test has as its system MPK3 and MPK6. The experiment in a line: MAPK phosphorylation assay in Arabidopsis seedlings. The test is classed as in vivo. The note with it: MEPF2 2.5 μM, Arabidopsis wild-type seedlings; anti-phosphoERK immunoblot. An outline of the steps:
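Peptide (MEPF2) is applied to wild-type Arabidopsis seedlings and sampled over a time course. Heat-denatured peptide serves as a control. Extracts are immunoblotted with anti-phosphoERK antibody to detect phosphorylated MPK6 and MPK3, and Coomassie-stained total protein is shown. Four and two biological replicates are run for the two blot series.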

The subject of a further test is GFP. Put plainly: QCM direct binding, control GFP chip. Particulars: frequency change, phosphate buffer, 4°C, Stomagen n=3, MEPF2 n=2. An outline of the steps:
as §1

The test system of test [3] is Arabidopsis wild-type seedlings, abaxial cotyledon epidermis. It counts as in vivo. Particulars: independent batch of Stomagen used in Fig. 3c, five days, n=8 (Peak 1), n=6 (Peak 2).
Another test concerns TMM. The experiment in a line: Co-IP with TMM-GFP. The test is classed as binding, Arabidopsis. Particulars: N. benthamiana microsomal fraction; 1 μM peptide; anti-GFP IP.
For another test, the target named is T3, ER ectodomain (ERΔK-GFP) (Arabidopsis thaliana, UniProt Q42371).
T3 sequence (Q42371 25-580 limits assumed): T1 sequence (Q42371 25-580 limits assumed)
The experiment in a line: Ligand competition assay, Stomagen vs MEPF2-MYC-HIS for binding to ER. The essentials: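 ER ectodomain–GFP (ERΔK-GFP) is expressed in N. benthamiana, and microsomal fractions are prepared. Fractions are incubated with 1 μM bioactive MEPF2-MYC-HIS plus Stomagen at 0-23.4 μM, then ER is immunoprecipitated. The co-IP'd tagged MEPF2 is immunoblotted first, and the same blot is re-probed with anti-Stomagen antibody. Blots are quantified from four biological replicates (S.E.M.), and IC50 is derived from this immunoblot-based quantification.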

The target in test [4] is ER ectodomain fused to GFP (ERΔK-GFP) (Arabidopsis). Put plainly: co-IP.

As for “TGSSLPDCSYACGACSPCKRVMISFECSVAESCSVIYRCTCRGRYYHVPSRA (disulfide 8-39, 12-18, 15-41, 27-33) [MEPF2]”, the “binding to ERΔK-GFP (words)” value in test [1] is “saturable binding to the ER ectodomain fused to GFP (ERΔK-GFP) with similar dissociation constants at a nanomolar range”; in test [1] (listed as EPF2), “bind to ER and TMM with a similar affinity”. Moreover, the “binding to TMM (words)” value was “bound to TMM with high affinity” in test [2]; “bind to ER and TMM with a similar affinity” in test [2] (listed as EPF2). In addition, the “time after which MPK3/MPK6 phosphorylation declined” value in the test with MPK3 and MPK6 came out at 2 h. Further, the “time to phosphorylation of MPK3 and MPK6” value in the test with MPK3 and MPK6 was 10 min. Moreover, the “binding to control GFP” value in the test on GFP is on record as “No significant binding”.
Consider “IGSTAPTCTYNECRGCRYKCRAEQVPVEGNDPINSAYHYRCVCHR (disulfide 8-41, 13-20, 16-43) [Stomagen]”, for which the “binding to ERΔK-GFP (words)” value in test [1] is “saturable binding to the ER ectodomain fused to GFP (ERΔK-GFP) with similar dissociation constants at a nanomolar range; also recorded: bind to ER and TMM with a similar affinity”. The “bioactivity, HPLC peaks of independent batch used for QCM” value in test [3] is given as “bioactive”. The “association with TMM by Co-IP” value with TMM was “associates with all ER-family RKs and TMM”. Besides, in test [2], the “binding to TMM (words)” value is “bound to TMM with high affinity; also recorded: bind to ER and TMM with a similar affinity”. The molecule also yielded a half-maximal inhibitory concentration (IC50) at ER ectodomain (ERΔK-GFP) of 454 nM. Also, the “replacement of MEPF2 for ER-binding” value at ER ectodomain (ERΔK-GFP) (1 μM bioactive MEPF2-MYC-HIS, increasing Stomagen 0-23.4 μM, IP and immunoblot) is “replaced MEPF2 for ER-binding”. Also, the “binding to control GFP” value in the test on GFP is “No significant binding”.
For IGSTAPTCTYNECRGCRYKCRAEQVPVEGNDPINSAYHYRCVCHR [Stomagen/EPF-LIKE9 peptide (bioactive Stomagen)], the IC50 in test [4] was determined as 454 nM.

Usually IC50 stands for the concentration that gives 50% inhibition.

The values above are taken from publication PMC4532310 (Nature, 2015).
